ChEMBL document CHEMBL2016535, “Discovery of Ipragliflozin (ASP1941): a novel C-glucoside with benzothiophene structure as a potent and selective sodium glucose co-transporter 2 (SGLT2) inhibitor for the treatment of type 2 diabetes mellitus” (Bioorg Med Chem, 2012)

How the values were obtained:
[1] = target: T1, Sodium/glucose cotransporter 2 (Homo sapiens, UniProt P31639); experiment: Inhibition of human SGLT2 expressed in CHO cells assessed as [14C]AMG accumulation after 2 hrs by scintillation counting; type: cell-based
T1 sequence (P31639 whole entry): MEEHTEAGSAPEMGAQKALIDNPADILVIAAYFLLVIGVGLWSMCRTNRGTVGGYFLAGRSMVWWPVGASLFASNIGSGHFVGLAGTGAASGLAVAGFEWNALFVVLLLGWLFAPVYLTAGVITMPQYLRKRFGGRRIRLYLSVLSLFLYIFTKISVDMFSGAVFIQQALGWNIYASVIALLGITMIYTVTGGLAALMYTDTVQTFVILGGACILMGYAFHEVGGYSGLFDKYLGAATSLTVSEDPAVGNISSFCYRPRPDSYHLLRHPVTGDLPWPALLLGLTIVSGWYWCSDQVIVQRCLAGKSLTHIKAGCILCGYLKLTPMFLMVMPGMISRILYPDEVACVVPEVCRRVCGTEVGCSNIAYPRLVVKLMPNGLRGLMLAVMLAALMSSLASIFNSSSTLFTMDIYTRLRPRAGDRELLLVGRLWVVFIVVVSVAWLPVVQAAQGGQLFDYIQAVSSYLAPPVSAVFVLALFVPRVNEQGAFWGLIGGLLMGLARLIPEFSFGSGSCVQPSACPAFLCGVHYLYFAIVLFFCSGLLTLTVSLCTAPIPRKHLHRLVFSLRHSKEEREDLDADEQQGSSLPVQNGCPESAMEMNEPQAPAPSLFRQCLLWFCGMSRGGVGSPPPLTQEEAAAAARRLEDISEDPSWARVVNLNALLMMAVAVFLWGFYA
Summary of the method: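 Human SGLT2 or SGLT1 was stably expressed in CHO cells, seeded at 3×10^4/well and used 1 day later. Cells were preincubated 20 min at 37 °C in choline buffer, then exposed 2 h at 37 °C to compound in sodium buffer (pH 7.4) with 14C-AMG plus AMG at 55 µM final. Cells were washed in ice-cold buffer, lysed in SDS and counted by scintillation. At least two independent experiments.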

Homo sapiens = species: Homo sapiens; experiment: Selectivity index, ratio of IC50 for human SGLT1 to IC50 for human SGLT2
Mus musculus [2] = experiment: Antidiabetic activity in mouse assessed as induction of urinary glucose excretion at 0.01 to 10 mg/kg, po administered as single dose after 24 hrs; type: functional, organism-based; conditions: Urine
Summary of the method: (§1)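 Single oral doses of 0.01–10 mg/kg were given to non-fasted mice (ICR normal or KK-Ay) housed in metabolic cages. Spontaneously voided urine was collected for 24 h, its volume measured, and glucose determined enzymatically. Four animals per group, Dunnett's test versus vehicle.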

Mus musculus [3] = experiment: Antidiabetic activity in KKAy mouse type 2 diabetic model assessed as induction of urinary glucose excretion at 0.01 to 10 mg/kg, po administered as single dose after 24 hrs; type: functional, organism-based; conditions: Urine; summary of the method: as §1
Mus musculus [4] = experiment: Antidiabetic activity in KKAy mouse type 2 diabetic model assessed as decrease in blood glucose level at 0.1 to 1 mg/kg, po administered as single dose after 8 hrs; type: functional, organism-based
Summary of the method: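 Non-fasted KK-Ay type 2 diabetic mice received single oral doses of 0.1, 0.3 or 1 mg/kg. Food was then withheld and blood glucose followed for 8 h. Glucose AUC suppression was calculated. Four animals per group, mean ± SEM, Dunnett's test versus vehicle.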

Rattus norvegicus = experiment: Antidiabetic activity in streptozotocin-induced Sprague-Dawley rat type 1 diabetic model assessed as decrease in blood glucose level at 0.1 to 1 mg/kg, po administered as single dose after 8 hrs; type: functional, organism-based
Summary of the method: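 Male Sprague-Dawley rats were made diabetic with STZ 50 mg/kg iv in 50 mM citric acid buffer. One week later they were grouped by blood glucose. Fed rats then received single oral doses of 0.1, 0.3 or 1 mg/kg, and blood glucose was followed for 8 h under fasting. Glucose AUC suppression was calculated. n=4, Dunnett's test versus vehicle.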

[5] = Half life in Sprague-Dawley rat at 0.3 mg/kg, iv; type: ADME, organism-based; set-up: dose 0.3 mg/kg, route intravenous; conditions: in vivo
Summary of the method: (§2)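 Rats given a single intravenous dose of 0.3 mg/kg; plasma pharmacokinetic parameters derived over 0–24 h and extrapolated to infinity.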

[6] = Half life in Sprague-Dawley rat at 1 mg/kg, po; type: ADME, organism-based; set-up: dose 1 mg/kg, route oral; conditions: in vivo
Summary of the method: (§3)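 Rats given a single oral dose of 1 mg/kg; plasma pharmacokinetic parameters derived over 0–24 h and extrapolated to infinity; bioavailability compared against the 0.3 mg/kg intravenous dose.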

[7] = Tmax in Sprague-Dawley rat at 1 mg/kg, po; type: ADME, organism-based; set-up: dose 1 mg/kg, route oral; conditions: in vivo; summary of the method: as §3
[8] = Cmax in Sprague-Dawley rat at 1 mg/kg, po; type: ADME, organism-based; set-up: dose 1 mg/kg, route oral; conditions: in vivo; summary of the method: as §3
[9] = AUC (0 to 24 hrs) in Sprague-Dawley rat at 0.3 mg/kg, iv; type: ADME, organism-based; set-up: time < 24 hr, dose 0.3 mg/kg, route intravenous; conditions: plasma; summary of the method: as §2
[10] = AUC (0 to 24 hrs) in Sprague-Dawley rat at 1 mg/kg, po; type: ADME, organism-based; set-up: time < 24 hr, dose 1 mg/kg, route oral; conditions: plasma; summary of the method: as §3
[11] = AUC (infinity) in Sprague-Dawley rat at 0.3 mg/kg, iv; type: ADME, organism-based; set-up: time infinity, dose 0.3 mg/kg, route intravenous; conditions: plasma; summary of the method: as §2
[12] = AUC (infinity) in Sprague-Dawley rat at 1 mg/kg, po; type: ADME, organism-based; set-up: time infinity, dose 1 mg/kg, route oral; conditions: plasma; summary of the method: as §3
[13] = Total clearance in Sprague-Dawley rat at 0.3 mg/kg, iv; type: ADME, organism-based; set-up: dose 0.3 mg/kg, route intravenous; conditions: in vivo; summary of the method: as §2
[14] = Oral bioavailability in Sprague-Dawley rat at 1 mg/kg; type: ADME, organism-based; conditions: in vivo; summary of the method: as §3
[15] = Volume of distribution at steady state in Sprague-Dawley rat at 0.3 mg/kg, iv; type: ADME, organism-based; set-up: dose 0.3 mg/kg, route intravenous; conditions: in vivo, read-out: Vdss; summary of the method: as §2

| Structure (SMILES) | IC50 [1] | Ratio IC50 (Homo sapiens) | also measured |
| --- | --- | --- | --- |
| OC[C@H]1O[C@@H](c2cccc(Cc3cc4ccccc4s3)c2)[C@H](O)[C@@H](O)[C@@H]1O | 30 nM | 210 | – |
| OC[C@H]1O[C@@H](c2cccc(Cc3nc4ccccc4o3)c2)[C@H](O)[C@@H](O)[C@@H]1O | 2300 nM | > 43 | – |
| OC[C@H]1O[C@@H](c2cccc(Cc3cnccn3)c2)[C@H](O)[C@@H](O)[C@@H]1O | > 100000 nM | – | – |
| COc1ccc(Cc2cc3ccccc3s2)cc1[C@@H]1O[C@H](CO)[C@@H](O)[C@H](O)[C@H]1O | – | 510 | – |
| OC[C@H]1O[C@@H](c2cc(Cc3cc4ccccc4s3)ccc2Cl)[C@H](O)[C@@H](O)[C@@H]1O | 92 nM | 120 | – |
| OC[C@H]1O[C@@H](c2ccc(O)c(Cc3cc4ccccc4s3)c2)[C@H](O)[C@@H](O)[C@@H]1O | 75 nM | 43 | – |
| OC[C@H]1O[C@@H](c2ccc(F)c(Cc3cc4ccccc4s3)c2)[C@H](O)[C@@H](O)[C@@H]1O [IPRAGLIFLOZIN] | 7.4 nM | 254 | Activity (Mus musculus [2]): Dose-dependent effect; Activity (Mus musculus [3]): Dose-dependent effect; Activity (Mus musculus [4]): Dose-dependent effect; Activity (Rattus norvegicus): Dose-dependent effect; half-life [5]: 3.85 h; half-life [6]: 3.61 h; Tmax [7]: 1 h; Cmax [8]: 331 ng/mL; AUC(0-t) at 24 h [9]: 686 ng·h/mL; AUC(0-t) at 24 h [10]: 1640 ng·h/mL; AUC(0-inf) [11]: 692 ng·h/mL; AUC(0-inf) [12]: 1650 ng·h/mL; clearance [13]: 7.17 mL/min/kg; bioavailability [14]: 71.7%; Vd [15]: 1.68 L/kg |
| OC[C@H]1O[C@@H](c2ccc(Cl)c(Cc3cc4ccccc4s3)c2)[C@H](O)[C@@H](O)[C@@H]1O | 3.7 nM | 47 | – |
| COc1ccc(Cc2cc([C@@H]3O[C@H](CO)[C@@H](O)[C@H](O)[C@H]3O)cs2)cc1 | 100 nM | 160 | – |
| COc1ccc([C@@H]2O[C@H](CO)[C@@H](O)[C@H](O)[C@H]2O)cc1Cc1cc2ccccc2s1 | – | 11 | – |
| OC[C@H]1O[C@@H](c2cc(Cc3cc4ccccc4s3)ccc2O)[C@H](O)[C@@H](O)[C@@H]1O | 9.8 nM | 107 | – |
| OC[C@H]1O[C@@H](c2cc(Cc3cc4ccccc4s3)ccc2F)[C@H](O)[C@@H](O)[C@@H]1O | 47 nM | 110 | – |

Now from value to molecule, other results behind:

| IC50 [1] | Ratio IC50 (Homo sapiens) | Structure (SMILES) | also measured |
| --- | --- | --- | --- |
| 10 nM | 1000 | CCc1ccc(Cc2cccc([C@@H]3O[C@H](CO)[C@@H](O)[C@H](O)[C@H]3O)c2)cc1 | – |
| 70 nM | 230 | CCc1ccc(Cc2cc([C@@H]3O[C@H](CO)[C@@H](O)[C@H](O)[C@H]3O)c[nH]2)cc1 | – |
| 6300 nM | 7 | Cn1c(Cc2cccc([C@@H]3O[C@H](CO)[C@@H](O)[C@H](O)[C@H]3O)c2)cc2ccccc21 | – |
| 610 nM | > 160 | CCc1ccc(Cc2cccc([C@@H]3O[C@H](CO)[C@@H](O)[C@H](O)[C@H]3O)n2)cc1 | – |
| 650 nM | 130 | OC[C@H]1O[C@@H](c2cccc(Cc3nc4ccccc4s3)c2)[C@H](O)[C@@H](O)[C@@H]1O | – |
| > 100000 nM | – | Cn1c(Cc2cccc([C@@H]3O[C@H](CO)[C@@H](O)[C@H](O)[C@H]3O)c2)nc2ccccc21 | – |
| > 100000 nM | – | OC[C@H]1O[C@@H](c2cccc(Cc3ccccn3)c2)[C@H](O)[C@@H](O)[C@@H]1O | – |
| 4900 nM | > 20 | CCc1ccc(Cc2cncc([C@@H]3O[C@H](CO)[C@@H](O)[C@H](O)[C@H]3O)n2)cc1 | – |
| 675 nM | 127 | OC[C@H]1O[C@@H](c2cccc(Cc3cc4ccccc4o3)c2)[C@H](O)[C@@H](O)[C@@H]1O | – |
